Common to all, as to format: functional
One experiment relates to Colletotrichum lagenaria. The experiment is described as follows: Antifungal activity against Colletotrichum lagenaria assessed as growth inhibition at 50 ug/mL measured after 2 days post dose. The note with it: 48 h, read-out: GI.
The test system of a further experiment is Puccinia triticina. As to the kind of experiment: Antifungal activity against Puccinia triticina inoculated on 500 ug/mL compound pre-treated wheat plants with 3 to 5 leaves assessed as growth inhibition. Put shortly: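 Healthy wheat plants at the 3-5 leaf stage were sprayed with compound (500 μg/mL) and then inoculated with spores. Inhibition percentage was calculated against the corresponding spore stack.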

In a further experiment the test system is Fusarium oxysporum. The experiment is described as follows: Antifungal activity against Fusarium oxysporum assessed as growth inhibition at 50 ug/mL measured after 2 days post dose. The note with it: 48 h, read-out: GI.
Experiment [1] concerns Tobacco mosaic virus. As to the kind of experiment: Induction of systemic acquired resistance against Tobacco mosaic virus (TMV) in tobacco plants exposed to 50 ug/mL compound through leaf spray followed by 7 days culture under green house conditions assessed as inhibition of viral growth in leaves infected with Tobacco mosaic virus (TMV) measured 72 hr post viral infection by half-leaf juice rubbing method. Also on record: scale not given: the % may be the effect or the level left. Put shortly:
(§1)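 Tobacco plants received compound by leaf spray or by soil irrigation, with double-distilled water as CK. Newly grown leaves were then rub-inoculated with TMV (5.88×10-2 μg/mL), and plants were kept at 25 °C for 72 h. Lesions on inoculated leaves were counted. Inhibition = (CK−A)/CK×100 from mean lesion numbers versus control.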

In the next experiment the test system is Ustilaginoidea virens. As to the kind of experiment: Antifungal activity against Villosiclava virens assessed as growth inhibition at 50 ug/mL measured after 2 days post dose. The note with it: for inhibition of growth at 50 µg/mL: 48 h, read-out: GI.
The next experiment deals with Phomopsis asparagi. As to the kind of experiment: Antifungal activity against Phomopsis asparagi assessed as growth inhibition at 50 ug/mL measured after 2 days post dose. The note with it: for inhibition of growth at 50 µg/mL: 48 h, read-out: GI.
In a further experiment the test system is Alternaria mali. The experiment is described as follows: Antifungal activity against Alternaria mali assessed as growth inhibition at 50 ug/mL measured after 2 days post dose. The following applies: 48 h, read-out: GI.
A further experiment deals with Cytospora mali. The experiment is described as follows: Antifungal activity against Valsa mali assessed as growth inhibition at 50 ug/mL measured after 2 days post dose. The note with it: for inhibition of growth at 50 µg/mL: 48 h, read-out: GI.
The test system of a further experiment is Fusarium fujikuroi. The experiment is described as follows: Antifungal activity against Fusarium fujikuroi assessed as growth inhibition at 50 ug/mL measured after 2 days post dose. The note with it: 48 h, read-out: GI.
The next experiment relates to Mycosphaerella arachidis. As to the kind of experiment: Antifungal activity against Mycosphaerella arachidis assessed as growth inhibition at 50 ug/mL measured after 2 days post dose. The note with it: 48 h, read-out: GI.
The test system of experiment [2] is Fusarium oxysporum f. sp. vasinfectum. The experiment is described as follows: Antifungal activity against Fusarium oxysporum f. sp. vasinfectum assessed as growth inhibition at 50 ug/mL measured after 2 days post dose. The following applies: for inhibition of growth at 50 µg/mL: 48 h, read-out: GI.
For experiment [3], the system named is Colletotrichum gloeosporioides. As to the kind of experiment: Antifungal activity against Glomerella cingulata assessed as growth inhibition at 50 ug/mL measured after 2 days post dose. The note with it: for inhibition of growth at 50 µg/mL: 48 h, read-out: GI.
A further experiment deals with Sclerotinia sclerotiorum. The experiment is described as follows: Antifungal activity against Sclerotinia sclerotiorum assessed as growth inhibition at 50 ug/mL measured after 2 days post dose. The following applies: for inhibition of growth at 50 µg/mL: 48 h, read-out: GI.
A further experiment concerns Alternaria solani. As to the kind of experiment: Antifungal activity against Alternaria solani assessed as growth inhibition at 50 ug/mL measured after 2 days post dose. The following applies: 48 h, read-out: GI.
The next experiment relates to Fusarium graminearum. As to the kind of experiment: Antifungal activity against Fusarium graminearum assessed as growth inhibition at 50 ug/mL measured after 2 days post dose. The following applies: 48 h, read-out: GI. The method in brief: (§2)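 Compound stock at 500 μg/mL in DMF, diluted with sterile water in the dish and mixed into potato dextrose agar before setting. A 4 mm diameter fungal plug is placed on the plate and cultured at 24-26 °C. Colony diameter is measured after 2 days.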

The next experiment has as its system Alternaria kikuchiana. As to the kind of experiment: Antifungal activity against Alternaria kikuchiana assessed as growth inhibition at 50 ug/mL measured after 2 days post dose. The following applies: for inhibition of growth at 50 µg/mL: 48 h, read-out: GI.
The next experiment has as its system Botrytis cinerea. As to the kind of experiment: Antifungal activity against Botryotinia fuckeliana assessed as growth inhibition at 50 ug/mL measured after 2 days post dose. The note with it: for inhibition of growth at 50 µg/mL: 48 h, read-out: GI.
Experiment [4] concerns Tobacco mosaic virus. As to the kind of experiment: Induction of systemic acquired resistance against Tobacco mosaic virus (TMV) in tobacco plants exposed to 500 ug/mL compound through leaf spray followed by 7 days culture under green house conditions assessed as inhibition of viral growth in leaves infected with Tobacco mosaic virus (TMV) measured 72 hr post viral infection by half-leaf juice rubbing method. On the set-up: scale not given: the % may be the effect or the level left. The method in brief: as §1

In another experiment the test system is Phytophthora infestans. The experiment is described as follows: Antifungal activity against Phytophthora infestans assessed as growth inhibition at 50 ug/mL measured after 2 days post dose. The method in brief: as §2
In experiment [5] the test system is Botryosphaeria berengeriana. As to the kind of experiment: Antifungal activity against Botryosphaeria berengeriana assessed as growth inhibition at 50 ug/mL measured after 2 days post dose. The note with it: 48 h, read-out: GI.
Another experiment deals with Ceratobasidium cereale. As to the kind of experiment: Antifungal activity against Ceratobasidium cereale assessed as growth inhibition at 50 ug/mL measured after 2 days post dose. The note with it: 48 h, read-out: GI.
For another experiment, the system named is Rhizoctonia solani. The experiment is described as follows: Antifungal activity against Rhizoctonia solani assessed as growth inhibition at 50 ug/mL measured after 2 days post dose. The note with it: 48 h, read-out: GI.

From ChEMBL document CHEMBL3046238, “Synthesis and biological activity evaluation of 1,2,3-thiadiazole derivatives as potential elicitors with highly systemic acquired resistance” (2009) come the findings set out here.

Activity calls are given as the source filed them. The calls are words filed in the database; no cut-off is given here.

`Cc1nnsc1C(=O)Nc1nc(-c2ccccc2)cs1`: the inhibition of growth at 50 µg/mL in the experiment with Colletotrichum lagenaria is 6.7%; with Fusarium oxysporum, 13.3%; with Ustilaginoidea virens, 55.6%; with Phomopsis asparagi it was 6.3%; in the experiment with Alternaria mali it was 10%; in the experiment on Cytospora mali it was 22.2%. The inhibition of growth at 50 µg/mL was determined as 64.3% in the experiment with Fusarium fujikuroi; 14.3% in the experiment with Mycosphaerella arachidis; 40% in experiment [2]; 15.8% in experiment [3]; 47.3% in the experiment on Sclerotinia sclerotiorum; 15.8% in the experiment with Alternaria solani. In addition, the inhibition of growth at 50 µg/mL was 18.8% in the experiment with Fusarium graminearum, 37.5% in the experiment with Alternaria kikuchiana and 8.3% with Botrytis cinerea. Also, the “growth inhibition (GI)” value in the experiment with Puccinia triticina is 0%. The Activity in the experiment on Tobacco mosaic virus [1] was 74%; in the experiment with Tobacco mosaic virus [4] it was 70%.
Take `CCCc1sc(NC(=O)c2snnc2C)nc1-c1ccc(Cl)cc1Cl`: the inhibition of growth at 50 µg/mL in the experiment with Colletotrichum lagenaria came out at 11.8%; in the experiment with Fusarium oxysporum it was 10%; in the experiment with Alternaria mali, 6.9%; in the experiment on Cytospora mali, 4.3%; in the experiment with Fusarium fujikuroi, 21.1%; in the experiment with Mycosphaerella arachidis, 35.7%. Besides, the inhibition of growth at 50 µg/mL in experiment [2] came to 3.6%; in experiment [3], 12%; in the experiment on Sclerotinia sclerotiorum, 22.2%; in the experiment on Alternaria solani, 4%; in the experiment on Fusarium graminearum, 25%. The “growth inhibition (GI)” value in the experiment on Puccinia triticina worked out at 30%. For the same compound, the “growth inhibition (GI)” value with Ustilaginoidea virens, with Phomopsis asparagi, in the experiment on Alternaria kikuchiana and with Botrytis cinerea was “inactive” throughout. In the experiment with Tobacco mosaic virus [4], the Activity stood at 20%.
In the case of `Cc1nnsc1C(=O)Nc1nc(-c2ccc(Cl)cc2)cs1`, the inhibition of growth at 50 µg/mL worked out at 13.3% in the experiment with Colletotrichum lagenaria; 46.7% in the experiment on Fusarium oxysporum; 11.1% in the experiment on Ustilaginoidea virens; 37.5% with Phomopsis asparagi; 15% in the experiment with Alternaria mali; 88.9% in the experiment on Cytospora mali. The inhibition of growth at 50 µg/mL was found to be 64.3% in the experiment on Fusarium fujikuroi; 29.4% in the experiment with Mycosphaerella arachidis; 40% in [2]; 68.4% in experiment [3]; 61.5% in the experiment on Sclerotinia sclerotiorum; 0% in the experiment on Alternaria solani. Besides, the inhibition of growth at 50 µg/mL was 18.8% with Fusarium graminearum, 0% in the experiment with Alternaria kikuchiana and 12% in the experiment with Botrytis cinerea. For the same compound, the “growth inhibition (GI)” value with Puccinia triticina was determined as 0%. Further, in the experiment with Tobacco mosaic virus [4], the Activity is 40%.
Take `CCc1sc(NC(=O)c2snnc2C)nc1-c1ccc(Cl)cc1Cl`: the inhibition of growth at 50 µg/mL was determined as 26.7% in the experiment with Colletotrichum lagenaria; 13.3% in the experiment with Fusarium oxysporum; 33.3% in the experiment with Ustilaginoidea virens; 12.5% with Phomopsis asparagi; 35% with Alternaria mali; 44.4% in the experiment on Cytospora mali. Further, the inhibition of growth at 50 µg/mL came to 64.3% in the experiment on Fusarium fujikuroi; 14.3% in the experiment on Mycosphaerella arachidis; 20% in [2]; 20.1% in experiment [3]; 61.5% with Sclerotinia sclerotiorum; 33.3% with Alternaria solani. Also, the inhibition of growth at 50 µg/mL with Fusarium graminearum was determined as 25%; with Alternaria kikuchiana it was 37.5%; with Botrytis cinerea it was 40%. The “growth inhibition (GI)” value in the experiment on Puccinia triticina worked out at 0%. The Activity in the experiment with Tobacco mosaic virus [4] worked out at 0%.
Turning to `Cc1csc(NC(=O)c2snnc2C)n1`, the inhibition of growth at 50 µg/mL with Colletotrichum lagenaria was determined as 17.6%; in the experiment on Fusarium oxysporum, 15%; with Alternaria mali it was 50%; with Fusarium fujikuroi it was 64.3%; in the experiment on Mycosphaerella arachidis, 29.4%; in the experiment on Alternaria solani, 35.7%. The inhibition of growth at 50 µg/mL in the experiment on Fusarium graminearum was 7.1%; with Alternaria kikuchiana, 17.6%. For the same compound, the “growth inhibition (GI)” value (with Puccinia triticina; in the experiment with Ustilaginoidea virens; with Phomopsis asparagi; in the experiment on Cytospora mali; in experiment [2]; in [3]) was “inactive” each time. Further, the “growth inhibition (GI)” value in the experiment with Sclerotinia sclerotiorum and with Botrytis cinerea was “inactive” throughout. Moreover, the Activity in the experiment with Tobacco mosaic virus [1] came to 81%; in the experiment on Tobacco mosaic virus [4], 70%.
On to `COc1ccc(-c2nnc(-c3snnc3C)o2)cc1`, for which, in the experiment on Puccinia triticina, the “growth inhibition (GI)” value is 0%. Moreover, the inhibition of growth at 50 µg/mL in the experiment with Fusarium oxysporum came out at 0%; with Ustilaginoidea virens, 29.4%; with Alternaria mali, 37.9%; with Cytospora mali, 47.2%; with Fusarium fujikuroi, 0%; in experiment [5], 33.3%. The inhibition of growth at 50 µg/mL in the experiment on Mycosphaerella arachidis worked out at 17.6%; in the experiment on Ceratobasidium cereale it was 31%; in [2], 0%; in experiment [3], 29.4%; with Sclerotinia sclerotiorum, 23.5%; in the experiment on Alternaria solani it was 17.6%. For the same compound, the results for the inhibition of growth at 50 µg/mL in the experiment with Fusarium graminearum, with Botrytis cinerea and with Rhizoctonia solani were 37.9%, 31% and 0%, respectively. For the same compound, the Activity with Tobacco mosaic virus [1] is recorded as 78%; with Tobacco mosaic virus [4] it was 80%. For the same compound, the “growth inhibition (GI)” value in the experiment with Phytophthora infestans is “inactive”.
Turning to `Cc1nnsc1C(=O)Nc1nc(-c2ccc([N+](=O)[O-])cc2)cs1`, the inhibition of growth at 50 µg/mL with Colletotrichum lagenaria was found to be 17.6%; with Fusarium oxysporum it was 13.3%; in the experiment on Alternaria mali, 24.1%; in the experiment with Cytospora mali, 26.1%; in the experiment with Fusarium fujikuroi, 5.3%; in the experiment with Mycosphaerella arachidis it was 35.7%. For the same compound, the inhibition of growth at 50 µg/mL in experiment [2] amounted to 14.3%; in experiment [3], 8%; with Sclerotinia sclerotiorum, 11.1%; in the experiment on Alternaria solani, 20%; with Fusarium graminearum, 37.5%; with Alternaria kikuchiana, 0%. Also, the “growth inhibition (GI)” value with Puccinia triticina, in the experiment with Ustilaginoidea virens, in the experiment on Phomopsis asparagi and in the experiment with Botrytis cinerea was “inactive” throughout. Further, the Activity in the experiment with Tobacco mosaic virus [4] is reported as 0%.
